From ChEMBL document CHEMBL1152312, “Neopyrrolomycins with broad spectrum antibacterial activity” (2009)
≈ marks a conversion by molar mass, not a printed value. Calls of active or inactive are those of the source. No cut-off for these calls is given here.

Experiments:
[1] = tested on: Pseudomonas aeruginosa; assay: Antibacterial activity against Pseudomonas aeruginosa 1473 by microdilution method; assay type: functional
How it was run: (§1)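 MIC values from CLSI broth microdilution. Strains came from the ATCC collection and from clinical isolates.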

[2] = tested on: Staphylococcus aureus; assay: Antibacterial activity against methicillin-resistant Staphylococcus aureus 1137 by microdilution method; assay type: functional; how it was run: as §1
[3] = tested on: Staphylococcus aureus; assay: Antibacterial activity against methicillin-resistant Staphylococcus aureus 2170 by microdilution method; assay type: functional; how it was run: as §1
[4] = tested on: Staphylococcus aureus; assay: Antibacterial activity against vancomycin-intermediate Staphylococcus aureus 2012 by microdilution method; assay type: functional; how it was run: as §1
[5] = tested on: Staphylococcus aureus; assay: Antibacterial activity against vancomycin-intermediate Staphylococcus aureus 2018 by microdilution method; assay type: functional; how it was run: as §1
[6] = tested on: Staphylococcus aureus; assay: Antibacterial activity against Linezolid, methicillin-resistant Staphylococcus aureus 1725 by microdilution method; assay type: functional; how it was run: as §1
[7] = tested on: Staphylococcus aureus; assay: Antibacterial activity against Linezolid, methicillin-resistant Staphylococcus aureus 1651 by microdilution method; assay type: functional; how it was run: as §1
[8] = tested on: Staphylococcus aureus; assay: Antibacterial activity against community-acquired Staphylococcus aureus 2144 by microdilution method; assay type: functional; how it was run: as §1
[9] = tested on: Staphylococcus epidermidis; assay: Antibacterial activity against methicillin-sensitive Staphylococcus epidermidis 1597 by microdilution method; assay type: functional; how it was run: as §1
[10] = tested on: Staphylococcus epidermidis; assay: Antibacterial activity against methicillin-resistant Staphylococcus epidermidis 1452 by microdilution method; assay type: functional; how it was run: as §1
[11] = tested on: Staphylococcus epidermidis; assay: Antibacterial activity against Staphylococcus epidermidis 495 by microdilution method; assay type: functional; how it was run: as §1
[12] = tested on: Enterococcus faecalis; assay: Antibacterial activity against vancomycin-resistant Enterococcus faecalis 846 by microdilution method; assay type: functional; how it was run: as §1
[13] = tested on: Enterococcus faecium; assay: Antibacterial activity against vancomycin-sensitive Enterococcus faecium 843 by microdilution method; assay type: functional; how it was run: as §1
[14] = tested on: Enterococcus faecium; assay: Antibacterial activity against vancomycin-resistant Enterococcus faecium 1254 by microdilution method; assay type: functional; how it was run: as §1
[15] = tested on: Streptococcus pneumoniae; assay: Antibacterial activity against penicillin-susceptible Streptococcus pneumoniae 866 by microdilution method; assay type: functional; how it was run: as §1
[16] = tested on: Streptococcus pneumoniae; assay: Antibacterial activity against penicillin-resistant Streptococcus pneumoniae 940 by microdilution method; assay type: functional; how it was run: as §1
[17] = tested on: Streptococcus pneumoniae; assay: Antibacterial activity against penicillin-resistant Streptococcus pneumoniae 748 by microdilution method; assay type: functional; how it was run: as §1
[18] = tested on: Streptococcus pneumoniae; assay: Antibacterial activity against quinolone-resistant Streptococcus pneumoniae 376 by microdilution method; assay type: functional; how it was run: as §1
[19] = tested on: Streptococcus pneumoniae; assay: Antibacterial activity against quinolone-resistant Streptococcus pneumoniae 379 by microdilution method; assay type: functional; how it was run: as §1
[20] = tested on: Streptococcus pneumoniae; assay: Antibacterial activity against multidrug-resistant Streptococcus pneumoniae 933 by microdilution method; assay type: functional; how it was run: as §1
[21] = tested on: Streptococcus pneumoniae; assay: Antibacterial activity against Streptococcus pneumoniae 1195 ATCC 49619 by microdilution method; assay type: functional; how it was run: as §1
[22] = tested on: Streptococcus pyogenes; assay: Antibacterial activity against Streptococcus pyogenes 723 by microdilution method; assay type: functional; how it was run: as §1
[23] = tested on: Streptococcus agalactiae; assay: Antibacterial activity against Streptococcus agalactiae 2033 by microdilution method; assay type: functional; how it was run: as §1
[24] = tested on: Moraxella catarrhalis; assay: Antibacterial activity against Moraxella catarrhalis 557 by microdilution method; assay type: functional; how it was run: as §1
[25] = tested on: Haemophilus influenzae; assay: Antibacterial activity against ampicillin-resistant Haemophilus influenzae 1742 by microdilution method; assay type: functional; how it was run: as §1
[26] = tested on: Haemophilus influenzae; assay: Antibacterial activity against Haemophilus influenzae 1224 ATCC 49247 by microdilution method; assay type: functional; how it was run: as §1
[27] = tested on: Haemophilus parainfluenzae; assay: Antibacterial activity against Haemophilus parainfluenzae 2319 ATCC 7901 by microdilution method; assay type: functional; how it was run: as §1
[28] = tested on: Escherichia coli; assay: Antibacterial activity against Escherichia coli 102 ATCC 25922 by microdilution method; assay type: functional; how it was run: as §1
[29] = tested on: Escherichia coli; assay: Antibacterial activity against extended spectrum beta-lactamase-producing Escherichia coli 2269 by microdilution method; assay type: functional; how it was run: as §1
[30] = tested on: Klebsiella pneumoniae; assay: Antibacterial activity against Klebsiella pneumoniae 2239 by microdilution method; assay type: functional; how it was run: as §1
[31] = tested on: Klebsiella pneumoniae; assay: Antibacterial activity against ampicillin beta-lactamase, multidrug-resistant Klebsiella pneumoniae 2262 by microdilution method; assay type: functional; how it was run: as §1
[32] = tested on: Serratia marcescens; assay: Antibacterial activity against Serratia marcescens 1635 by microdilution method; assay type: functional; how it was run: as §1
[33] = tested on: Escherichia coli; assay: Antibacterial activity against Escherichia coli 25922 by microdilution method; assay type: functional
How it was run: (§2)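 MIC determined by CLSI broth microdilution; organisms were ATCC strains and clinical isolates.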

[34] = tested on: Escherichia coli; assay: Antibacterial activity against Escherichia coli 1411 by microdilution method; assay type: functional; how it was run: as §2
[35] = tested on: Klebsiella pneumoniae; assay: Antibacterial activity against Klebsiella pneumoniae 4352 by microdilution method; assay type: functional; how it was run: as §2
[36] = tested on: Staphylococcus aureus; assay: Antibacterial activity against methicillin-resistant Staphylococcus aureus 43300 by microdilution method; assay type: functional; how it was run: as §1
[37] = tested on: Staphylococcus aureus; assay: Antibacterial activity against methicillin-sensitive Staphylococcus aureus 6538 by microdilution method; assay type: functional; how it was run: as §1
[38] = tested on: Staphylococcus aureus; assay: Antibacterial activity against methicillin-sensitive Staphylococcus aureus 29213 by microdilution method; assay type: functional; how it was run: as §1
[39] = tested on: Pseudomonas aeruginosa; assay: Antibacterial activity against Pseudomonas aeruginosa 27853 by microdilution method; assay type: functional; how it was run: as §2
[40] = tested on: Streptococcus pneumoniae; assay: Antibacterial activity against Streptococcus pneumoniae 49619 by microdilution method; assay type: functional; how it was run: as §2
[41] = tested on: Enterococcus faecium; assay: Antibacterial activity against vancomycin-resistant Enterococcus faecium 700221 by microdilution method; assay type: functional; how it was run: as §1
[42] = tested on: Staphylococcus aureus; assay: Antibacterial activity against methicillin-sensitive Staphylococcus aureus 100 ATCC 29213 by microdilution method; assay type: functional; how it was run: as §1
[43] = tested on: HepG2; assay: Cytotoxicity against human HepG2 cells assessed as effect on cell viability at 8 ug/mL after 48 hrs by celltiter glow assay; assay type: functional, cell-based
How it was run: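 HepG2 cells were kept in MEM with 10% heat-inactivated FBS, 0.10 mM nonessential amino acids and 1 mM sodium pyruvate at 37 °C and 5% CO2. Cells were seeded at 1.25 × 10^5 cells/mL 24 h before dosing. Compounds were dissolved in DMSO and tested at 0.6–128 µg/mL with 1% DMSO final for 48 h. Viability was read by CellTiter-Glo luminescence as a percentage of the DMSO control.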

[44] = tested on: NHDF; assay: Cytotoxicity against NHDF cells after 48 hrs by celltiter glow assay; assay type: functional; conditions: Homo sapiens
How it was run: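 Fibroblasts kept at 37 °C, 5% CO2 in FGM-2 medium, passage ≤16. Seeded at 1.25 × 10^5 cells/mL 24 h before dosing. Compounds dissolved in DMSO, tested 0.6–128 µg/mL at 1% final DMSO for 48 h. Viability by CellTiter-Glo luminescence, expressed as percent of DMSO control.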

Compound: O=C(O)c1cn(C2CC2)c2cc(N3CCNCC3)c(F)cc2c1=O [CIPROFLOXACIN]
- MIC90 [1]: 1 µg/mL (≈ 3.02 µM)
- MIC90 [2]: > 2 µg/mL
- MIC90 [3]: > 2 µg/mL
- MIC90 [4]: > 2 µg/mL
- MIC90 [5]: > 2 µg/mL
- MIC90 [6]: > 2 µg/mL
- MIC90 [7]: > 2 µg/mL
- MIC90 [8]: > 2 µg/mL
- MIC90 [9]: 0.25 µg/mL (≈ 0.754 µM)
- MIC90 [10]: > 2 µg/mL
- MIC90 [11]: 0.5 µg/mL (≈ 1.51 µM)
- MIC90 [12]: > 2 µg/mL
- MIC90 [13]: > 2 µg/mL
- MIC90 [14]: > 2 µg/mL
- MIC90 [15]: > 2 µg/mL
- MIC90 [16]: > 2 µg/mL
- MIC90 [17]: 1 µg/mL (≈ 3.02 µM)
- MIC90 [18]: > 2 µg/mL
- MIC90 [19]: > 2 µg/mL
- MIC90 [20]: 2 µg/mL (≈ 6.04 µM)
- MIC90 [21]: 1 µg/mL (≈ 3.02 µM)
- MIC90 [22]: 0.5 µg/mL (≈ 1.51 µM)
- MIC90 [23]: 1 µg/mL (≈ 3.02 µM)
- MIC90 [24]: 0.03 µg/mL (≈ 0.0905 µM)
- MIC90 [25]: 0.008 µg/mL (≈ 0.0241 µM)
- MIC90 [26]: 0.15 µg/mL (≈ 0.453 µM)
- MIC90 [27]: 0.15 µg/mL (≈ 0.453 µM)
- MIC90 [28]: 0.008 µg/mL (≈ 0.0241 µM)
- MIC90 [29]: > 2 µg/mL
- MIC90 [30]: 0.03 µg/mL (≈ 0.0905 µM)
- MIC90 [31]: > 2 µg/mL
- MIC90 [32]: 0.06 µg/mL (≈ 0.181 µM)

Compound: Oc1cc(Cl)c(Cl)c(Cl)c1-n1cc(Cl)c(Cl)c1Cl [NEOPYRROLOMYCIN B]
- MIC90 [1]: 16 µg/mL (≈ 43.7 µM)
- MIC90 [33]: 16 µg/mL (≈ 43.7 µM)
- MIC90 [34]: 16 µg/mL (≈ 43.7 µM)
- MIC90 [35]: 16 µg/mL (≈ 43.7 µM)
- MIC90 [36]: 0.125 µg/mL (≈ 0.342 µM)
- MBC [37]: 2 µg/mL (≈ 5.47 µM)
- MIC90 [37]: 0.25 µg/mL (≈ 0.683 µM)
- MIC90 [38]: 0.5 µg/mL (≈ 1.37 µM)
- MIC90 [39]: 16 µg/mL (≈ 43.7 µM)
- MIC90 [40]: 1 µg/mL (≈ 2.73 µM)
- MIC90 [41]: 0.5 µg/mL (≈ 1.37 µM)
- MIC90 [42]: 0.25 µg/mL (≈ 0.683 µM)
- MIC90 [2]: 0.12 µg/mL (≈ 0.328 µM)
- MIC90 [3]: ≤ 0.06 µg/mL
- MIC90 [4]: ≤ 0.06 µg/mL
- MIC90 [5]: ≤ 0.06 µg/mL
- MIC90 [6]: ≤ 0.06 µg/mL
- MIC90 [7]: ≤ 0.06 µg/mL
- MIC90 [8]: 0.12 µg/mL (≈ 0.328 µM)
- MIC90 [9]: ≤ 0.06 µg/mL
- MIC90 [10]: ≤ 0.06 µg/mL
- MIC90 [11]: ≤ 0.06 µg/mL
- MIC90 [12]: ≤ 0.06 µg/mL
- MIC90 [13]: ≤ 0.06 µg/mL
- MIC90 [14]: ≤ 0.06 µg/mL
- MIC90 [15]: 16 µg/mL (≈ 43.7 µM)
- MIC90 [16]: 1 µg/mL (≈ 2.73 µM)
- MIC90 [17]: 1 µg/mL (≈ 2.73 µM)
- MIC90 [18]: 2 µg/mL (≈ 5.47 µM)
- MIC90 [19]: 16 µg/mL (≈ 43.7 µM)
- MIC90 [20]: 1 µg/mL (≈ 2.73 µM)
- MIC90 [21]: 2 µg/mL (≈ 5.47 µM)
- MIC90 [22]: > 16 µg/mL
- MIC90 [23]: 16 µg/mL (≈ 43.7 µM)
- MIC90 [24]: ≤ 0.06 µg/mL
- MIC90 [25]: 0.5 µg/mL (≈ 1.37 µM)
- MIC90 [26]: 0.25 µg/mL (≈ 0.683 µM)
- MIC90 [27]: 1 µg/mL (≈ 2.73 µM)
- MIC90 [28]: 8 µg/mL (≈ 21.9 µM)
- MIC90 [29]: 8 µg/mL (≈ 21.9 µM)
- MIC90 [30]: 16 µg/mL (≈ 43.7 µM)
- MIC90 [31]: 8 µg/mL (≈ 21.9 µM)
- MIC90 [32]: 16 µg/mL (≈ 43.7 µM)
- Activity [43]: Active
- CC90 [44]: 16 µg/mL (≈ 43.7 µM)
